Paper PMC5362249 (Biochemical pharmacology, 2016)

Tests used:
Mrp4 [1] = target: T1, Mrp4 (Mus musculus, UniProt E9Q236); assay: Effect of MK571 on tissue distribution of IP-administered TFV; assay type: in vivo
T1 sequence (E9Q236 1-1325): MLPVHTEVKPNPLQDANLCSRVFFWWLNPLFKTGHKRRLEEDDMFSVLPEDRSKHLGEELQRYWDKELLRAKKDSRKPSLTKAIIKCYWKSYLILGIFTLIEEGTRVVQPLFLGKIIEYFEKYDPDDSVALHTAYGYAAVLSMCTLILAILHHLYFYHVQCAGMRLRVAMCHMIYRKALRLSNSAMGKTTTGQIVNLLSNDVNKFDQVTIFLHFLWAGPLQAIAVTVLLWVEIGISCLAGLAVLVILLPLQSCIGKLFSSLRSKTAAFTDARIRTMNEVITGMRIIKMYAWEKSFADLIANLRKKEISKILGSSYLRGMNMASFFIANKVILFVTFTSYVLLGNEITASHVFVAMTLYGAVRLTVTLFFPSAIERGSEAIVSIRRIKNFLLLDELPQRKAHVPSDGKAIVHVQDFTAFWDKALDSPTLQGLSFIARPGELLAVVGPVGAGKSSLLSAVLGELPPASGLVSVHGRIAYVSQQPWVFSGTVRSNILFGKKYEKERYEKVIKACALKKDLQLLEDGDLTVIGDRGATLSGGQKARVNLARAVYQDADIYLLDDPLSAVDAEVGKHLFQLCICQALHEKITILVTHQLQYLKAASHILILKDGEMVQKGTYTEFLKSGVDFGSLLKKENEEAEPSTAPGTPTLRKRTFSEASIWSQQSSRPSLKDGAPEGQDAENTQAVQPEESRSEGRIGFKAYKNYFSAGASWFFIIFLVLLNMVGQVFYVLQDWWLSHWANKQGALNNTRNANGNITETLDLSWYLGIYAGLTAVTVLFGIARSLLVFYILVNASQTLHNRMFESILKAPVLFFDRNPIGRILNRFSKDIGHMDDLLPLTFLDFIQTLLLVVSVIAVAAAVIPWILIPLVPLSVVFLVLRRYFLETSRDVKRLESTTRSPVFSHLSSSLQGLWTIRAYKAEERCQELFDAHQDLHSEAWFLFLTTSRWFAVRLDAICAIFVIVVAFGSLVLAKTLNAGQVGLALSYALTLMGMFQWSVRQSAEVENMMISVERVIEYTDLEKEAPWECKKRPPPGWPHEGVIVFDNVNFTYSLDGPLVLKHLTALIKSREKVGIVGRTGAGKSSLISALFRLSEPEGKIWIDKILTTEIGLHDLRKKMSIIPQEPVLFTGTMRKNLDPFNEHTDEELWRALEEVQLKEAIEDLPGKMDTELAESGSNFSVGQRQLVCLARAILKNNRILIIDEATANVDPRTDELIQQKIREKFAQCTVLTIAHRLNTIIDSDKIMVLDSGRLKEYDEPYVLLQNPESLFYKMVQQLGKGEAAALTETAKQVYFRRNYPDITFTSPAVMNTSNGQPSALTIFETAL
Procedure, shortened: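 Synchronized mice received 100 μL saline or saline containing 7.5 mg/mL MK571 IP. 15 min later they received 100 μL 3H-TFV in saline IP (0.94 × 10−5 mmol/mL, 125 μCi/mL). At 1.5 h: CVL (3 × 20 μL saline), plasma and tissues. Samples were dissolved in Solvable overnight at 50 °C, decolorized with H2O2 (50 °C, 1 h), then counted by scintillation. Two groups compared by t-test.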

Mrp4 [2] = target: T1, Mrp4; assay: Effect of MK571 on tissue distribution of vaginally administered TFV; assay type: in vivo
Procedure, shortened: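 Synchronized mice got IP saline or MK571 (100 μL, 7.5 mg/mL), then 20 μL vaginal gel 30 min later. Gel: 2.7% universal placebo (pH 4.4) with 3H-TFV plus unlabelled TFV, ±MK571. Ketamine/xylazine IP 5 min before gel. At 0.5 and 1 h: CVL (8 × 25 μL saline), plasma, tissues. Scintillation counting; total TFV from labelled:unlabelled ratio. 7–13 mice per point; ANOVA.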

[3] = In vitro release of TFV from gels, Franz cell apparatus; assay type: physicochemical
Procedure, shortened: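 Gels containing TFV, with or without MK571, were placed in the donor chamber of a Franz cell with PBS in the acceptor chamber. Acceptor TFV concentration over time gave cumulative release (30 and 60 min) and Papp. Three gels per group, mean ± SD.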

[4] = target: glucocorticoid receptor (GR); settings: agonist; approximate; cited from earlier work
[5] = test system: NRs for mineralocorticoids; settings: cited from earlier work
NRs for estrogen = settings: cited from earlier work
P-gp (Abcb1b) = assay: Real-time RT-PCR of transporter mRNA in mouse tissues after exogenous hormones; assay type: in vivo; settings: uterus and ectocervix; Gapdh-normalized
Procedure, shortened: (§1)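 Tissues were taken from naturally cycling mice at estrus or diestrus (vaginal cytology staging) and from PMSG- or Depo-Provera-synchronized mice, 3–5 mice each. Real-time RT-PCR transporter mRNA was normalized to Gapdh by the 2−ΔCt method; Student's t-test between stages.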

P-gp (Abcb1a/1b) protein = assay type: in vivo, mouse; settings: endocervix, ectocervix, vagina
Procedure, shortened: (§2)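 Tissues came from natural estrus and diestrus mice (staged by vaginal cytology) and synchronized mice (estrus 24 h after PMSG; diestrus 7 days after first Depo-Provera), at least 3 mice each. Primary antibody dilutions: P-gp 1:15, Bcrp 1:25, Mrp4 1:15, overnight at 4 °C. Then biotinylated secondary (1:200, 30 min RT), ABC 30 min, AEC, hematoxylin. Non-immune IgG as negative control.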

P-gp (Abcb1a) = assay: Real-time RT-PCR of transporter mRNA in mouse tissues after exogenous hormones; assay type: in vivo; settings: uterus and endocervix; Gapdh-normalized
Procedure, shortened: as §1

Mrp4 protein = assay type: in vivo, mouse; settings: endocervix, ectocervix, and vagina; vs natural estrous cycle
Procedure, shortened: as §2

Bcrp protein = assay type: in vivo, mouse; settings: compared to the natural estrous stages
Procedure, shortened: as §2

Bcrp (Abcg2) = assay: Real-time RT-PCR of transporter mRNA in mouse tissues after exogenous hormones; assay type: in vivo; settings: uterus; Gapdh-normalized
Procedure, shortened: as §1

Mrp4 (Abcc4) = assay: as above; assay type: in vivo; settings: uterus, endocervix, and colorectum; Gapdh-normalized
Procedure, shortened: as §1

[6] = MK571 incorporated into TFV gel vs control, 0.5 h post gel
[7] = MK571 incorporated into TFV gel vs control, 1.0 h

With `CN(C)C(=O)CCSC(SCCC(=O)O)c1cccc(/C=C/c2ccc3ccc(Cl)cc3n2)c1` (stereo not drawn) [MK571] the “TFV concentration in CVL and vagina” value (Mrp4 [1]; MK571 IP 15 min before IP TFV, 1.5 h post-TFV, p = 0.04) was “increased”, the TFV colorectum/plasma ratio (Mrp4 [1]; MK571 IP co-administration, IP TFV, 1.5 h, p = 0.006) was “significantly increased” and the TFV vagina/plasma ratio (Mrp4 [1]; MK571 IP co-administration, IP TFV, 1.5 h, p = 0.03) was “significantly increased”. The “TFV concentrations in plasma, uterus, and colorectum” value (Mrp4 [2]; MK571 IP solution 30 min before vaginal TFV gel vs TFV gel only) was “only slightly increased or remained unchanged”, the “TFV concentration in CVL and endocervix” value (Mrp4 [2]; [6]) was “remained unchanged” and the “TFV concentration in mouse vaginal tissue” value (Mrp4 [2]; [6]) was “significantly higher”. The “TFV concentration in plasma, uterus, ectocervix, and colorectum” value (Mrp4 [2]; [6]) was “slightly, but not significantly, increased”, the “TFV CVL concentration” value (Mrp4 [2]; [7]) was “significantly decreased” and the “TFV concentration in plasma and uterus” value (Mrp4 [2]; [7]) was “remained unchanged”. The “TFV concentration in the colorectum” value (Mrp4 [2]; [7]) was “significantly increased”, the “decrease in TFV concentration in endocervix, ectocervix, and vagina” value (Mrp4 [2]; [7]) was “not statistically significant” and the “permeability coefficient Papp of TFV, gel with vs without MK571” value ([3]; Franz cell apparatus, acceptor chamber) was “almost identical”. The “impact of MK571 incorporation into the gel on in vitro release profile of TFV” value ([3]; vs gel containing TFV alone, Franz cell, PBS acceptor) was “did not have any impact”.
For `CC(=O)O[C@]1(C(C)=O)CC[C@H]2[C@@H]3C[C@H](C)C4=CC(=O)CC[C@]4(C)[C@H]3CC[C@@]21C` [MPA, medroxyprogesterone acetate], the EC50 [4] is given as about 10 nM, the “binding to nuclear receptor” value [5] is given as “does not bind significantly” and the “binding to nuclear receptor” value (NRs for estrogen) is given as “does not bind significantly”.
For `C[C@H](Cn1cnc2c(N)ncnc21)OCP(=O)(O)O` [TFV, tenofovir], the “TFV distribution compared to its plasma concentration” value (Mrp4 [1]; after IP administration, 1.5 h) was “preferentially distributed into cervicovaginal tissues and fluid”.
In the case of “PMSG: exogenous hormone known to stimulate estrogen levels, used to synchronize mice into estrus”, the “Abcb1b mRNA level compared to either stage of the natural cycle” value (P-gp (Abcb1b)) is reported as “significantly altered”, the “P-gp protein abundance or localization compared to natural estrous cycle” value (P-gp (Abcb1a/1b) protein) is reported as “did not exert an obvious effect” and the “Abcb1a mRNA level compared to either stage of the natural cycle” value (P-gp (Abcb1a)) is reported as “significantly altered”. The “epithelial and stromal abundance of Mrp4 protein” value (Mrp4 protein) was “decreased”, the “Bcrp protein density in vaginal epithelium” value (Bcrp protein) was “appeared to decrease” and the “Bcrp mRNA level compared to either stage of the natural cycle” value (Bcrp (Abcg2)) was “significantly altered”. The “Mrp4 mRNA level compared to either stage of the natural cycle” value (Mrp4 (Abcc4)) was “significantly altered”.
